Consider 46 compounds from ChEMBL document CHEMBL3259675, “Novel N-substituted sophoridinol derivatives as anticancer agents” (Eur J Med Chem, 2014).

In brackets after ≈: the same amount, converted by molar mass.

In assay [1] the test system is HepG2. As to the kind of experiment: Antiproliferative activity against human HepG2 cells assessed as growth inhibition at 10 ug/ml after 48 hrs by MTT assay. It is filed as functional. The following applies: HepG2, 48 h. A digest of the protocol:
(§1)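 Cell lines from ATCC, grown in MEM-EBSS with 10% FBS and 1% penicillin-streptomycin at 37 °C, 5% CO2. Seeded at 4000 cells/well, left 24 h, then exposed to a concentration series for 48 h. Growth read by MTT. Percent inhibition was computed at each concentration and IC50 derived from it. Triplicate determinations, reported as mean SD.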

For assay [2], the system named is HepG2. As to the kind of experiment: Antiproliferative activity against human HepG2 cells assessed as growth inhibition after 48 hrs by MTT assay. Format: functional, cell-based. The note with it: HepG2, 48 h. A digest of the protocol:
as §1

For orientation: inhibition means the share of the control response that was lost under treatment. With `O=C(O)CCC[C@@H]1[C@H]2CCCN3CCC[C@H](CN1Cc1cccc(Cl)c1)[C@@H]23`, the inhibition at 10 µg/mL in assay [1] came out at 22.8%.
Regarding `CCCCN1C[C@H]2CCCN3CCC[C@@H]([C@H]23)[C@H]1CCCCO`, the inhibition at 10 µg/mL in assay [1] worked out at 19.7%.
The same measure, in the same setting: then `COC(=O)CCC[C@@H]1[C@H]2CCCN3CCC[C@@H](CN1Cc1ccc(F)cc1)[C@@H]23`, with 0.8%.
Take `O=C(O)CCC[C@@H]1[C@H]2CCCN3CCC[C@H](CN1Cc1cccc(F)c1)[C@@H]23`: the inhibition at 10 µg/mL in assay [1] was found to be 25.2%.
With `COC(=O)CCC[C@H]1NC[C@H]2CCCN3CCC[C@H]1[C@H]23`, the inhibition at 10 µg/mL in assay [1] came out at 33.4%.
In the case of `O=C(O)CCC[C@@H]1[C@H]2CCCN3CCC[C@H](CN1Cc1ccccc1)[C@@H]23`, the inhibition at 10 µg/mL in assay [1] is 1.5%.
Regarding `COC(=O)CCC[C@@H]1[C@H]2CCCN3CCC[C@H](CN1Cc1ccc(Br)cc1)[C@@H]23`, the inhibition at 10 µg/mL in assay [1] is 89.6%.
Regarding `COCCCC[C@@H]1[C@H]2CCCN3CCC[C@H](CN1Cc1ccc(F)cc1)[C@@H]23`, the inhibition at 10 µg/mL in assay [1] was 6.8%.
`COC(=O)CCC[C@@H]1[C@H]2CCCN3CCC[C@H](CN1Cc1cccc(F)c1)[C@@H]23`: the inhibition at 10 µg/mL in assay [1] was determined as 81.8%.
In the case of `CCOCCCC[C@@H]1[C@H]2CCCN3CCC[C@H](CN1Cc1ccc(F)cc1)[C@@H]23`, the inhibition at 10 µg/mL in assay [1] came out at 5.1%.
On to `OCCCC[C@@H]1[C@H]2CCCN3CCC[C@H](CN1Cc1ccccc1F)[C@@H]23`, for which the inhibition at 10 µg/mL in assay [1] was found to be 30.9%.
As for `CCCN1C[C@H]2CCCN3CCC[C@@H]([C@H]23)[C@H]1CCCC(=O)OC`, in assay [1], the inhibition at 10 µg/mL is 24.9%.
`NC(=O)CCC[C@@H]1[C@H]2CCCN3CCC[C@H](CN1Cc1ccc(Cl)cc1)[C@@H]23`: the inhibition at 10 µg/mL in assay [1] was 1.7%.
What is called IC50 is the midpoint of a concentration-inhibition curve. For the compound `O=C1CCC[C@@H]2[C@H]3CCCN4CCC[C@H](CN12)[C@@H]34` [SOPHORIDINE], the IC50 in assay [2] is over 20 µg/mL.
For the compound `CC(C)(C)CN1C[C@H]2CCCN3CCC[C@@H]([C@H]23)[C@H]1CCCCO`, in assay [1], the inhibition at 10 µg/mL is 95.7%.
Consider `OCCCC[C@@H]1[C@H]2CCCN3CCC[C@H](CN1Cc1ccc(F)cc1)[C@@H]23`, for which the inhibition at 10 µg/mL in assay [1] worked out at 35.7%.
As for `COC(=O)CCC[C@@H]1[C@H]2CCCN3CCC[C@H](CN1Cc1ccncc1)[C@@H]23`, the inhibition at 10 µg/mL in assay [1] amounted to 29.9%.
Regarding `OCCCC[C@@H]1[C@H]2CCCN3CCC[C@H](CN1CCc1ccccc1)[C@@H]23`, the inhibition at 10 µg/mL in assay [1] was 34.6%.
On to `CCCN1C[C@H]2CCCN3CCC[C@@H]([C@H]23)[C@H]1CCCC(=O)O`, for which the inhibition at 10 µg/mL in assay [1] stood at 25.3%.
Take `O=C(O)CCC[C@@H]1[C@H]2CCCN3CCC[C@H](CN1C(=O)CBr)[C@@H]23`: the IC50 in assay [2] was 15.4 µg/mL (≈ 39.8 µM).
With `OCCCC[C@@H]1[C@H]2CCCN3CCC[C@H](CN1Cc1ccncc1)[C@@H]23`, the inhibition at 10 µg/mL in assay [1] was 1.2%.
Turning to `CCOCCCC[C@@H]1[C@H]2CCCN3CCC[C@H](CN1Cc1ccc(Cl)cc1)[C@@H]23`, the inhibition at 10 µg/mL in assay [1] came to 0.2%.
`COC(=O)CCC[C@@H]1[C@H]2CCCN3CCC[C@H](CN1Cc1ccco1)[C@@H]23`: the inhibition at 10 µg/mL in assay [1] came to 16.6%.
For the compound `CCOCCCC[C@@H]1[C@H]2CCCN3CCC[C@H](CN1Cc1ccccc1)[C@@H]23`, the inhibition at 10 µg/mL in assay [1] came to 2.1%.
On to `OCCCC[C@@H]1[C@H]2CCCN3CCC[C@H](CN1Cc1ccccc1)[C@@H]23`, for which the inhibition at 10 µg/mL in assay [1] came out at 18.7%.
With `O=C(O)CCC[C@@H]1[C@H]2CCCN3CCC[C@H](CN1Cc1ccncc1)[C@@H]23`, the inhibition at 10 µg/mL in assay [1] amounted to 22.3%.
Still for that read-out and setting: then `OCCCC[C@@H]1[C@H]2CCCN3CCC[C@H](CN1Cc1cccc(F)c1)[C@@H]23`, with 24.3%; and `COC(=O)CCC[C@@H]1[C@H]2CCCN3CCC[C@H](CN1Cc1ccccc1F)[C@@H]23`, with 60.8%; and `O=C(O)CCC[C@@H]1[C@H]2CCCN3CCC[C@H](CN1Cc1ccccc1F)[C@@H]23`, with 1.6%.
In the case of `O=C(O)CCC[C@@H]1[C@H]2CCCN3CCC[C@H](CN1Cc1ccc(Cl)cc1)[C@@H]23`, in assay [1], the inhibition at 10 µg/mL came to 3.5%.
Take `O=C(O)CCC[C@@H]1[C@H]2CCCN3CCC[C@H](CN1Cc1ccc(Br)cc1)[C@@H]23`: the inhibition at 10 µg/mL in assay [1] was found to be 24.9%.
In the case of `COCCCC[C@@H]1[C@H]2CCCN3CCC[C@H](CN1Cc1ccc(Cl)cc1)[C@@H]23`, in assay [1], the inhibition at 10 µg/mL amounted to 0.3%.
On the same count and under the same terms, to `O=C(O)CCC[C@@H]1[C@H]2CCCN3CCC[C@H](CN1Cc1ccc(F)cc1)[C@@H]23` belongs 2%; to `OCCCC[C@@H]1[C@H]2CCCN3CCC[C@@H](CN1Cc1ccccc1)[C@@H]23`, 31%.
With `OCCCC[C@@H]1[C@H]2CCCN3CCC[C@H](CN1Cc1ccccc1Cl)[C@@H]23`, in assay [1], the inhibition at 10 µg/mL worked out at 88.1%.
Regarding `OCCCC[C@@H]1[C@H]2CCCN3CCC[C@@H](CN1Cc1ccc(F)cc1)[C@@H]23`, in assay [1], the inhibition at 10 µg/mL turned out to be 0.1%.
Take `CCCN1C[C@H]2CCCN3CCC[C@@H]([C@H]23)[C@H]1CCCCO`: the inhibition at 10 µg/mL in assay [1] amounted to 0.9%.
Still for that read-out and setting: then `OCCCC[C@@H]1[C@H]2CCCN3CCC[C@@H](CN1Cc1ccc(Cl)cc1)[C@@H]23`, with 4.9%; and `CC(C)CN1C[C@H]2CCCN3CCC[C@@H]([C@H]23)[C@H]1CCCC(=O)O`, with 10.7%; and `COC(=O)CCC[C@@H]1[C@H]2CCCN3CCC[C@H](CN1Cc1ccc(F)cc1)[C@@H]23`, with 73.1%.
On the same count and under the same terms, then `OCCCC[C@@H]1[C@H]2CCCN3CCC[C@H](CN1Cc1ccco1)[C@@H]23`, with 33.2%.
`COC(=O)CCC[C@@H]1[C@H]2CCCN3CCC[C@H](CN1CC(C)C)[C@@H]23`: the inhibition at 10 µg/mL in assay [1] was determined as 26.8%.
As to `Cc1ccc(CN2C[C@H]3CCCN4CCC[C@@H]([C@H]34)[C@H]2CCCCO)cc1`, in assay [1], the inhibition at 10 µg/mL worked out at 17.8%.
For the compound `COCCCC[C@@H]1[C@H]2CCCN3CCC[C@H](CN1Cc1ccccc1)[C@@H]23`, the inhibition at 10 µg/mL in assay [1] was determined as 4.4%.
In the case of `CC(C)CN1C[C@H]2CCCN3CCC[C@@H]([C@H]23)[C@H]1CCCCO`, the inhibition at 10 µg/mL in assay [1] is 9.1%.
Regarding `COC(=O)CCC[C@@H]1[C@H]2CCCN3CCC[C@H](CN1Cc1cccc(Cl)c1)[C@@H]23`, the inhibition at 10 µg/mL in assay [1] is 84.9%.
